Experiment [1] has as its target T1, Renin (Homo sapiens, UniProt P00797).
T1 sequence (P00797 whole entry): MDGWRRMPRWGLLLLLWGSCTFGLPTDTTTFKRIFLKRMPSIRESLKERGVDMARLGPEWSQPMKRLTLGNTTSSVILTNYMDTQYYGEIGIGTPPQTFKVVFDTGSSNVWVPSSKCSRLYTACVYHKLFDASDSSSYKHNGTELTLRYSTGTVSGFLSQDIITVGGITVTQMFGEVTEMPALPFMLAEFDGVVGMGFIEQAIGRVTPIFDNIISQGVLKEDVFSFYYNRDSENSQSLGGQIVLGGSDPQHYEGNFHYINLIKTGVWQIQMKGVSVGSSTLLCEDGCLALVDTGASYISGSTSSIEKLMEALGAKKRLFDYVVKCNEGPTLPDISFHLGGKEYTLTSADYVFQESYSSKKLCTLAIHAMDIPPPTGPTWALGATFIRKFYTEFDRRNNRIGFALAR
The experiment is described as follows: In vitro inhibition of purified Human kidney renin (250 pg/mL) incubated with angiotensinogen at pH 7.2. The method, boiled down:
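Purified human kidney renin at 250 pg/mL, incubated at 37 °C with human angiotensinogen at pH 7.2.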

Experiment [2] has as its system Monkey. Put plainly: Reduction of blood pressure measured 120 min after administration of compound(dose 1 mg/kg, p.o.). Format: functional. Conditions: route oral. The method, boiled down: (§1)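 Salt-depleted marmosets given a single intravenous or oral dose. Blood pressure change recorded in mmHg at 30, 60 and 120 min after dosing.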
The test system of experiment [3] is Monkey. Put plainly: Reduction of blood pressure measured 60 min after administration of compound(dose 0.1 mg/kg, iv). In kind it is functional. The method, boiled down: as §1
Experiment [4] relates to Monkey. Put plainly: Reduction of blood pressure measured 60 min after administration of compound(dose 3 mg/kg, po). In kind it is functional. The essentials:
as §1

Experiment [5] has as its system Monkey. Put plainly: Reduction of blood pressure measured 60 min after administration of compound(dose 1 mg/kg, p.o.). Conditions: route oral. Format: functional. The essentials:
as §1

The test system of experiment [6] is Monkey. Put plainly: Reduction of blood pressure measured 30 min after administration of compound(dose 1 mg/kg, iv). In kind it is functional. The method, boiled down:
as §1

The test system of experiment [7] is Monkey. Put plainly: Reduction of blood pressure measured 30 min after administration of compound(dose 1 mg/kg, p.o.). In kind it is functional. To be noted: route oral. The essentials: as §1
Experiment [8] relates to Monkey. Put plainly: Reduction of blood pressure measured 60 min after administration of compound(dose 10mg/kg, po). In kind it is functional. The essentials: as §1
In experiment [9] the test system is Monkey. Put plainly: Reduction of blood pressure measured 30 min after administration of compound(dose 10mg/kg, po). In kind it is functional. The essentials: as §1
The subject of experiment [10] is Monkey. The experiment is described as follows: Reduction of blood pressure measured 30 min after administration of compound(dose 0.1 mg/kg, iv). In kind it is functional. The essentials: as §1
Experiment [11] relates to Monkey. The experiment is described as follows: Reduction of blood pressure measured 120 min after administration of compound(dose 0.1 mg/kg, iv). In kind it is functional. The essentials: as §1
Experiment [12] relates to Monkey. The experiment is described as follows: Reduction of blood pressure measured 120 min after administration of compound(dose 3 mg/kg, po). Format: functional. The method, boiled down: as §1
Experiment [13] concerns Monkey. Put plainly: Reduction of blood pressure measured 60 min after administration of compound(dose 1 mg/kg, iv). Format: functional. The essentials: as §1
The test system of experiment [14] is Monkey. The experiment is described as follows: Reduction of blood pressure measured 30 min after administration of compound(dose 3mg/kg, po). Format: functional. The essentials:
as §1

The test system of experiment [15] is Monkey. The experiment is described as follows: Reduction of blood pressure measured 120 min after administration of compound(dose 10 mg/kg, po). In kind it is functional. The essentials: as §1
Experiment [16] addresses T2, Cathepsin D (Bos taurus, UniProt P80209).
T2 sequence (P80209 whole entry): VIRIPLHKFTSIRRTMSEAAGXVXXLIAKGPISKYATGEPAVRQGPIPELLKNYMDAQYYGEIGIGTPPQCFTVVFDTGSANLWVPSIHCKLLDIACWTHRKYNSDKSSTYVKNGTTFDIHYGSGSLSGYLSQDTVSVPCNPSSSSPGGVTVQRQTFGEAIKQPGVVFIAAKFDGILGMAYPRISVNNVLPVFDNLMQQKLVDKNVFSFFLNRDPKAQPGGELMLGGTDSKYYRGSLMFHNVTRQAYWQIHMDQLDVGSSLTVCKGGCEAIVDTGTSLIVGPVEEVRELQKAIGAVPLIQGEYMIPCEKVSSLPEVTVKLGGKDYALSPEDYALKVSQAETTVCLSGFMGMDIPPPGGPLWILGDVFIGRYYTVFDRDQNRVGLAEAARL
The experiment is described as follows: In vitro inhibition of bovine cathepsin D.

Experiment [17] deals with Monkey. Put plainly: Reduction of blood pressure measured 120 min after administration of compound(dose 1 mg/kg, iv). In kind it is functional. The essentials:
as §1

Each structure is given as a SMILES string. pIC50: −log10 of the molar value. *1 amine or outer side, *2 acyl side, *3 side chain or, on linkers, in order; H or OH if unused. Where a SMILES comes first, the peptide text is derived from it. [ ]: non-standard residue; d: D form. The star is where a group is joined. ξ: configuration not given here. LeuΨ(ξCHOHCH2)Val = CC(C)C[C@H](N[*:1])C(O)C[C@H](C(=O)[*:2])C(C)C; Boc = CC(C)(C)OC(=O)*; Piv = CC(C)(C)C(=O)*

The term pIC50 denotes the negative decadic logarithm of the IC50, by convention in mol/L.

With `CCCCNC(=O)[C@@H](CC(O)[C@H](CC1CCCCC1)NC(=O)[C@H](Cc1c[nH]cn1)NC(=O)C(CC(=O)C(C)(C)C)Cc1ccccc1)C(C)C` (stereo not given in full), the pIC50 in experiment [1] is 8.22.
Regarding `CCCCNC(=O)[C@@H](CC(O)[C@H](CC1CCCCC1)NC(=O)[C@H](Cc1c[nH]cn1)NC(=O)C(Cc1ccccc1)CS(=O)(=O)C(C)(C)C)C(C)C` (stereo in doubt; 8i), the Delta blood pressure is -6 mmHg in experiment [2]; -5 mmHg in experiment [3]; -10 mmHg in [4]; -5 mmHg in [5]; -17 mmHg in [6]; 0 mmHg in experiment [7]. For the same compound, the Delta blood pressure in experiment [8] is -23 mmHg; in experiment [9] it was -18 mmHg; in experiment [10], -13 mmHg; in experiment [11], -1 mmHg; in experiment [12], -8 mmHg; in experiment [13], -13 mmHg. For the same compound, the figures for the Delta blood pressure in experiment [14], in experiment [15] and in experiment [17] were -6 mmHg, -23 mmHg and -12 mmHg, respectively. In [16], the negative logarithm of the IC50 (pIC50) is 5.49.
As to `CCCCNC(=O)[C@@H](CC(O)[C@H](CC1CCCCC1)NC(=O)[C@H](Cc1cnc[nH]1)NC(=O)[C@@H](CSC(C)(C)C)Cc1ccccc1)C(C)C` (stereo not given in full), the pIC50 in [1] is 8.40.
Consider `CC[C@H](C)[C@H](NC(=O)[C@@H](CC(O)[C@H](CC(C)C)NC(=O)[C@H](Cc1c[nH]cn1)NC(=O)[C@H](Cc1ccccc1)NC(=O)C(C)(C)C)C(C)C)C(=O)N[C@@H](Cc1c[nH]cn1)C(N)=O` (stereo not given in full) (Piv-FH[LeuΨ(ξCHOHCH2)Val]IH-NH2), for which, in experiment [1], the negative-log IC50 (pIC50) was 7.70.
On the same count and under the same terms, as for `CCCCNC(=O)[C@@H](CC(O)[C@H](CC1CCCCC1)NC(=O)[C@H](Cc1c[nH]cn1)NC(=O)C(C)(OC(=O)C(C)(C)C)c1ccccc1)C(C)C` (stereo not given in full), the figure is 8.15.
On the same count and under the same terms, to `CCCCNC(=O)[C@@H](CC(O)[C@H](CC1CCCCC1)NC(=O)[C@H](Cc1c[nH]cn1)NC(=O)[C@H](Cc1ccccc1)C[S+]([O-])C(C)(C)C)C(C)C` (stereo not given in full) belongs 8.70.
The same measure, in the same setting: to `CCCCNC(=O)[C@@H](CC(O)[C@H](CC(C)C)NC(=O)[C@H](Cc1cnc[nH]1)NC(=O)C(C)(OC(=O)C(C)(C)C)c1ccccc1)C(C)C` (stereo not given in full) belongs 7.70; to `CC[C@H](C)[C@H](NC(=O)[C@@H](CC(O)[C@H](CC(C)C)NC(=O)[C@H](Cc1cnc[nH]1)NC(=O)[C@H](Cc1ccccc1)NC(=O)OC(C)(C)C)C(C)C)C(=O)N[C@@H](Cc1cnc[nH]1)C(N)=O` (stereo not given in full) (Boc-FH[LeuΨ(ξCHOHCH2)Val]IH-NH2), 7.82.
In turn, `CC[C@H](C)[C@H](NC(=O)[C@@H](CC(O)[C@H](CC(C)C)NC(=O)[C@H](Cc1cnc[nH]1)NC(=O)C(C)(OC(=O)C(C)(C)C)c1ccccc1)C(C)C)C(=O)N[C@@H](Cc1cnc[nH]1)C(N)=O` (stereo not given in full) gave a pIC50 in experiment [1] of 7.70.
The same measure, in the same setting: as for `CCCCNC(=O)[C@@H](CC(O)[C@H](CC1CCCCC1)NC(=O)[C@H](Cc1cnc[nH]1)NC(=O)C(Cc1ccccc1)CP(=O)(OCC)OCC)C(C)C` (stereo not given in full), the figure is 8.40.
